The source of these data is ChEMBL document CHEMBL1132711 (J Med Chem, 1999).

Test [1] concerns the target T1, Progesterone receptor (Homo sapiens) (UniProt P06401).
T1 sequence (whole entry): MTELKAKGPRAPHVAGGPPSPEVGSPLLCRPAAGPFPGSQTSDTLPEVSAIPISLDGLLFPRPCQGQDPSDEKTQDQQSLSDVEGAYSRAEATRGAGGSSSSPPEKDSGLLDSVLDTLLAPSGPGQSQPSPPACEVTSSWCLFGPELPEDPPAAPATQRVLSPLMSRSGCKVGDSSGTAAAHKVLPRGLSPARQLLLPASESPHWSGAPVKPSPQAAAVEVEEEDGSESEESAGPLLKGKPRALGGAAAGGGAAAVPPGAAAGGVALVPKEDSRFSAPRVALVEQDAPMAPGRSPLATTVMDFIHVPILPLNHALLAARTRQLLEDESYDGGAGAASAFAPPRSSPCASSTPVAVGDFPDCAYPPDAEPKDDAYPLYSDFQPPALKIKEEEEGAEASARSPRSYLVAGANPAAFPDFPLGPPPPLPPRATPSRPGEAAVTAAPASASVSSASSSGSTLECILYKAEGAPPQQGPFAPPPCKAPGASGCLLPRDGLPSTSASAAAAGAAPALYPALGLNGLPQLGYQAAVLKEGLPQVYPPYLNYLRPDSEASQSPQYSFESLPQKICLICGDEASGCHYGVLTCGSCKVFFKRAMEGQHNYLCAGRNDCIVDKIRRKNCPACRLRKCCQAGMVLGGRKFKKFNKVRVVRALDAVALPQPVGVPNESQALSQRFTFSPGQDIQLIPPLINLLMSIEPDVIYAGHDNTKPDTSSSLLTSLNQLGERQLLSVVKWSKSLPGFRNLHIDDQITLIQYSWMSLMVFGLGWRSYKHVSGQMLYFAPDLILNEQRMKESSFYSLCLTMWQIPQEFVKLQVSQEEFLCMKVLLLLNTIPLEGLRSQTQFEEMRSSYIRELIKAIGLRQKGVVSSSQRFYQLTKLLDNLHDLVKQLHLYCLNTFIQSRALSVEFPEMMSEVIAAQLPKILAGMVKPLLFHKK
Nature of the test: Agonistic activity by cotransfection assay against human Progesterone receptor in T47D cells. In kind it is functional, cell-based. In short, it runs like this: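 T47D human breast cancer cells (high endogenous hPR) incubated with test compound in 96-well format; alkaline phosphatase expression measured by absorbance. […] EC50 from full dose–response curves; mean of at least three separate experiments in triplicate, or single experiment where no error given.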

Test [2] concerns the target T2, Progesterone receptor (Homo sapiens, UniProt P06401).
T2 sequence (P06401 whole entry): T1 sequence (whole entry)
Nature of the test: Agonistic effect on transcriptional activity in T47D cells expressing human Progesterone receptor. Format: functional, cell-based. In a few lines:
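T47D human breast cancer cells, which express high levels of hPR, incubated with test compound. Readout is absorbance from induced alkaline phosphatase expression. […] Values are the mean of at least three separate experiments in triplicate; values without SEM are from a single experiment.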

For test [3], the target named is T1, Progesterone receptor (Homo sapiens). Nature of the test: (§1) Antagonistic activity by cotransfection assay against human Progesterone receptor in CV-1 cells. Format: functional, cell-based.
For test [4], the target named is T2, Progesterone receptor. Briefly: Compound was evaluated for its binding affinity against baculovirus expressed Progesterone receptor.
Test [5] has as its target T2, Progesterone receptor. The test is described as §1. Format: functional, cell-based.
For test [6], the target named is T2, Progesterone receptor. Briefly: (§2) Compound was tested for agonistic activity by cotransfection assay against human Progesterone receptor in CV-1 cells. In kind it is functional, cell-based.
For test [7], the target named is T1, Progesterone receptor (Homo sapiens). Described as §2. In kind it is functional, cell-based.

As usually defined, the EC50 is the midpoint of the concentration-response curve. Read a high EC50 as lower potency in that assay. With `CC1=CC(C)(C)Nc2ccc3c(c21)C(c1ccc(Cl)cc1)Oc1ccccc1-3` (configuration not stated), in test [1], the Efficacy stood at 48%. The compound also came in with a 50% effective concentration (EC50) in test [2] of 32 nM.

As a reminder, the Ki is the dissociation constant of the complex between target and ligand, obtained from inhibition or displacement. Lower therefore signals higher affinity. The IC50 is the concentration needed to halve the response being measured. Higher therefore signals lower potency. As to `CC1(C)C=Cc2c(ccc3c2C(c2ccc(Cl)cc2)Oc2ccccc2-3)N1` (configuration not stated), the Efficacy in test [3] worked out at 50%; in test [7], 28%. Also, the Ki in test [4] turned out to be 10.5 nM. In test [5], this compound registered an IC50 of 140 nM. Further, in test [6], the EC50 was 1300 nM.
